In data set [1] the test system is Human alphaherpesvirus 1. Put plainly: Concentration that protects by 50% the cytopathic effect induced by herpes simplex virus - 1. The format is functional. The procedure, abridged:
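HeLa monolayers (DMEM + 10% newborn calf serum) infected with HSV-1 strain KOS (Vero-grown and titrated) at moi 0.5 pfu/cell in presence of several compound concentrations; 48 h at 37 °C, then cytopathic effect scored by phase-contrast microscopy. Toxicity judged microscopically in uninfected cells.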

Data set [2] can be described thus: (§1) Concentration that induces 50% cell toxicity was determined using monolayers of uninfected HeLa cells. The format is cell-based. Particulars: human, monolayers of uninfected HeLa cells; read-out: Tox50. The procedure, abridged: (§2)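 Uninfected HeLa monolayers, grown in DMEM with 10% newborn calf serum, were exposed to several concentrations of compound. They were incubated for 48 h at 37 °C, as in the parallel HSV-1 cytopathic-effect assay. Toxicity was judged by phase-contrast microscopy.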

Data set [3] relates to HeLa. The description is as §1. To be noted: human, hela; read-out: Tox50. It counts as cell-based. The essentials:
as §2

Molecules are shown by their SMILES. A value given as a limit tells only on which side of the number the result lay.

`NC(=O)O[C@H]1O[C@H](COCc2ccccc2)[C@@H](OCc2ccccc2)[C@H](OCc2ccccc2)[C@H]1OCc1ccccc1` returned a CPE50 in data set [1] of more than 350 µM. The CC50 in data set [2] was more than 350 µM.

With `CC1(C)O[C@@H]2[C@H](O1)[C@@H](COS(=O)(=O)NC(=O)O[C@H]1O[C@H](COCc3ccccc3)[C@@H](OCc3ccccc3)[C@H](OCc3ccccc3)[C@H]1OCc1ccccc1)O[C@H]2n1ccc(=O)[nH]c1=O`, in data set [1], the CPE50 stood at 85 µM. Also, the CC50 in data set [2] turned out to be 230 µM.

As to `O=C(NS(=O)(=O)OC[C@H]1OC(n2ccc(=O)[nH]c2=O)[C@H](O)[C@@H]1O)O[C@H]1O[C@H](COCc2ccccc2)[C@@H](OCc2ccccc2)[C@H](OCc2ccccc2)[C@H]1OCc1ccccc1` (some centres undefined), the CPE50 in data set [1] amounted to 90 µM. The CC50 in data set [2] stood at 360 µM.

`CC(=O)N[C@H]1[C@@H](OC(=O)NS(=O)(=O)OC[C@H]2OC(n3ccc(=O)[nH]c3=O)[C@H](O)[C@@H]2O)O[C@H](COC(C)=O)[C@@H](OC(C)=O)[C@@H]1OC(C)=O` (some centres undefined): the CPE50 in data set [1] is more than 575 µM. The CC50 in data set [2] is more than 575 µM.

In turn, `CC1(C)O[C@@H]2[C@H](O1)[C@@H](COS(N)(=O)=O)O[C@H]2n1ccc(=O)[nH]c1=O` came in with a CPE50 in data set [1] of 740 µM. The CC50 in data set [2] stood at 740 µM.

As for `CC1(C)O[C@@H]2[C@H](O1)[C@@H](COC(N)=O)O[C@H]2n1ccc(=O)[nH]c1=O`, the CPE50 in data set [1] is more than 660 µM. The CC50 in data set [2] is more than 660 µM.

In data set [1], `Nc1nc2c(ncn2COCCO)c(=O)[nH]1` [ACYCLOVIR] displayed a CPE50 of 60 µM. Moreover, the CC50 in data set [2] came to 10000 µM.

In data set [1], `NC12CC3CC(CC(C3)C1)C2` [AMANTADINE] gave a CPE50 of 200 µM. The CC50 in data set [2] worked out at 500 µM.

Turning to `O=c1[nH]c(=O)n([C@H]2C[C@H](O)[C@@H](CO)O2)cc1/C=C/Br` [BRIVUDINE], the CPE50 in data set [1] was determined as 1 µM. In addition, the CC50 in data set [2] turned out to be 400 µM.

Regarding `CC(=O)N[C@H]1[C@@H](O[C@@H]2O[C@H](CC(O)[C@H]3O[C@@H](n4ccc(=O)[nH]c4=O)[C@H](O)[C@@H]3O)[C@H](O)[C@H](O)[C@H]2NC(=O)/C=C/CC(C)C)O[C@H](CO)[C@@H](N)[C@@H]1O` (some centres undefined) [TUNICAMYCIN], the CC50 in data set [3] stood at 1 µM.

Values taken from ChEMBL document CHEMBL1122931, “Uridine 5'-diphosphate glucose analogues. Inhibitors of protein glycosylation that show antiviral activity” (J Med Chem, 1985).
